Experimental data reported in ChEMBL document CHEMBL3351648, “Synthesis and pharmacological evaluation of 6-aminonicotinic acid analogues as novel GABA(A) receptor agonists” (Eur J Med Chem, 2014).
The source made the active and inactive calls. The rule behind the calls is not given here.

How the values were obtained:
[1] = biological target: GABA-A receptor; anion channel; test: Displacement of [3H]muscimol from GABAA receptor in SPRD rat brain synaptic membranes by scintillation counting method; format: cell membranes
Summary of the method: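 Rat synaptic membranes were thawed, homogenized in ice-cold 50 mM Tris-HCl pH 7.4, and spun at 48,000g for 10 min at 4 °C, with the wash repeated four times. Incubation was with 5 nM [3H]muscimol (final) and varying test concentrations for 60 min at 0 °C, then GF/C filtration and scintillation counting.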

[2] = Dissociation constant, pKa of the compound by diode array detector method; format: physicochemical
Summary of the method: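 pKa was determined by titration in methanol cosolvent at 23–48%, with three titrations per compound. An in-line diode-array detector recorded UV-Vis spectra, and the titration was mapped against the spectra of the protonated and unprotonated species.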

[3] = biological target: T1, GABA-A receptor; alpha-1/beta-2/gamma-2 (Homo sapiens, UniProt P14867+P18507+P47870); test: (§1) Agonist activity at human GABAAalpha1beta2gamma2S receptor expressed in tsA-201cells by FLIPR membrane potential blue assay
T1 sequence (P14867 whole entry): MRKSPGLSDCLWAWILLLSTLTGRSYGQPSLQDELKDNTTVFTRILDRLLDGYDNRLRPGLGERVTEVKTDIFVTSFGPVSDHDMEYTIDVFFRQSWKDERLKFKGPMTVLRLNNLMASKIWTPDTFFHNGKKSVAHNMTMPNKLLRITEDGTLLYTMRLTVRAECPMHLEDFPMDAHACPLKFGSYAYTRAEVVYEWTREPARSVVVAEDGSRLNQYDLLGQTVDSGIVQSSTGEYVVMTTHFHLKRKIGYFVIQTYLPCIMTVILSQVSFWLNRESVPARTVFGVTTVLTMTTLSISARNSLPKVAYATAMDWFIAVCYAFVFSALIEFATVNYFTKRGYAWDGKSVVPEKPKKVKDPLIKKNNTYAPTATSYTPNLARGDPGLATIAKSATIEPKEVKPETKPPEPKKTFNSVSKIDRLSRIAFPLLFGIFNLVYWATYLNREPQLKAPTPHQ
T1 sequence (P47870 whole entry): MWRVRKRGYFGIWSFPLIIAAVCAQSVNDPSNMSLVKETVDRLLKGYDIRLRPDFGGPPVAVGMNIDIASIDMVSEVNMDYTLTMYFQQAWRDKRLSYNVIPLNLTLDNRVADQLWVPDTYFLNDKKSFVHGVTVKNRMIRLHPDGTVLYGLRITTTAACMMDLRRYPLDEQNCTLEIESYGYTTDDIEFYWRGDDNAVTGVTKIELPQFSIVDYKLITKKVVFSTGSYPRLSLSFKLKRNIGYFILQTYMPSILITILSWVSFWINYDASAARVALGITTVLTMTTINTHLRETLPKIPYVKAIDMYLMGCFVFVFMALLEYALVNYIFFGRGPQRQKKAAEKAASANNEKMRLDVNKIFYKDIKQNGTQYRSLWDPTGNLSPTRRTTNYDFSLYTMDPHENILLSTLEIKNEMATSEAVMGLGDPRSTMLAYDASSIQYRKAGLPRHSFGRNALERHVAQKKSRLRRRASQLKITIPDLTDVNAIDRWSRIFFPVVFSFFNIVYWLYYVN
T1 sequence (P18507 whole entry): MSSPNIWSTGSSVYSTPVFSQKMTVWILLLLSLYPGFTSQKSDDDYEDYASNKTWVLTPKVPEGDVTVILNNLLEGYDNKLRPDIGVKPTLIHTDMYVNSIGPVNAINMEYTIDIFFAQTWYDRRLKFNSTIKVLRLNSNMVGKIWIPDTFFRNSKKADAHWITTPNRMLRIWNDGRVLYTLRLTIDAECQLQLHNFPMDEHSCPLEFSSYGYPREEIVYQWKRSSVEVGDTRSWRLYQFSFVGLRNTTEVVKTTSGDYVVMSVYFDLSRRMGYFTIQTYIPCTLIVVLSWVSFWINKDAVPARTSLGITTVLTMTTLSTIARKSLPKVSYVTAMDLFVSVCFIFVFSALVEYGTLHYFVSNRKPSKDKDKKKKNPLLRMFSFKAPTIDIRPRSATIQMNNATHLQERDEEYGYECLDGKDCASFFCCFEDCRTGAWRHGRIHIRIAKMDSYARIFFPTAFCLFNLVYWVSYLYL
Summary of the method: (§2)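 tsA201 cells (8×10^5 per 6 cm dish) were transfected with α1, α2, α3 or α5 plus β2 and γ2S cDNAs (1:1:3), or with ρ1 alone. Next day cells were replated into poly-D-lysine 96-well plates. After 16–24 h they were washed with Krebs buffer pH 7.4, given membrane-potential dye, held 30 min at 37 °C, and read at 560 nm emission. Concentration-response curves used ΔFU before versus after agonist; duplicates were run ≥3 times.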

[4] = biological target: T2, GABA-A receptor; alpha-1/beta-2/gamma-2 (Homo sapiens, UniProt P14867+P47870+P18507); test: as §1; conditions: tsa-201; summary of the method: as §2
T2 sequence (P14867 whole entry): T1 sequence (P14867 whole entry)
T2 sequence (P47870 whole entry): T1 sequence (P47870 whole entry)
T2 sequence (P18507 whole entry): T1 sequence (P18507 whole entry)

[5] = biological target: T3, Gamma-aminobutyric acid receptor subunit rho-1 (Homo sapiens, UniProt P24046); test: Agonist activity at human GABAA rho1 expressed in tsA-201cells by FLIPR membrane potential blue assay; summary of the method: as §2
T3 sequence (P24046 whole entry): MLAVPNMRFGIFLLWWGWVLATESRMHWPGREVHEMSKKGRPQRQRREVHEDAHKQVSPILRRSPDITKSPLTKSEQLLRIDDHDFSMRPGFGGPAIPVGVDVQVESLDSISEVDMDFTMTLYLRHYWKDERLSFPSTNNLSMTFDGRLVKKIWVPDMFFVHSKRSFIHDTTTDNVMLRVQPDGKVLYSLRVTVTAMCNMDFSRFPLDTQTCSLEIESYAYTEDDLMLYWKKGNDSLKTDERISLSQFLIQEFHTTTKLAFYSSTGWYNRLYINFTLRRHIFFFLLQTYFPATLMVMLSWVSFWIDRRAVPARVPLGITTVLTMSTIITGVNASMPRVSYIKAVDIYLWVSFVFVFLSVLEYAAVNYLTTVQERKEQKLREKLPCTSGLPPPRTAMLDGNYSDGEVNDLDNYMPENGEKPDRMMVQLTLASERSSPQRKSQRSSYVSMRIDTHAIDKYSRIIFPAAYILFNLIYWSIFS

[6] = biological target: T3, Gamma-aminobutyric acid receptor subunit rho-1; test: Agonist activity at human GABAA rho1 expressed in tsA-201cells at 1 mM by FLIPR membrane potential blue assay; format: cell-based
Summary of the method: (§3)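 Transfected tsA201 cells (α1β2γ2S or ρ1) were loaded with membrane-potential dye in Krebs buffer pH 7.4 for 30 min at 37 °C. Compound was applied at a single 1 mM concentration. Response was read as fluorescence change at 560 nm emission before versus after addition, in duplicate on ≥3 occasions.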

[7] = biological target: GABA-A receptor; alpha-1/beta-2/gamma-2 (Homo sapiens) (UniProt P14867+P47870+P18507); test: Agonist activity at human GABAAalpha1beta2gamma2S receptor expressed in tsA-201cells at 1 mM by FLIPR membrane potential blue assay; format: cell-based; summary of the method: as §3
[8] = biological target: T4, GABA A receptor alpha-2/beta-2/gamma-2 (Homo sapiens, UniProt P18507+P47869+P47870); test: Agonist activity at human GABAAalpha2beta2gamma2S receptor expressed in tsA-201cells by FLIPR membrane potential blue assay; summary of the method: as §2
T4 sequence (P47870 whole entry): T1 sequence (P47870 whole entry)
T4 sequence (P18507 whole entry): T1 sequence (P18507 whole entry)
T4 sequence (P47869 whole entry): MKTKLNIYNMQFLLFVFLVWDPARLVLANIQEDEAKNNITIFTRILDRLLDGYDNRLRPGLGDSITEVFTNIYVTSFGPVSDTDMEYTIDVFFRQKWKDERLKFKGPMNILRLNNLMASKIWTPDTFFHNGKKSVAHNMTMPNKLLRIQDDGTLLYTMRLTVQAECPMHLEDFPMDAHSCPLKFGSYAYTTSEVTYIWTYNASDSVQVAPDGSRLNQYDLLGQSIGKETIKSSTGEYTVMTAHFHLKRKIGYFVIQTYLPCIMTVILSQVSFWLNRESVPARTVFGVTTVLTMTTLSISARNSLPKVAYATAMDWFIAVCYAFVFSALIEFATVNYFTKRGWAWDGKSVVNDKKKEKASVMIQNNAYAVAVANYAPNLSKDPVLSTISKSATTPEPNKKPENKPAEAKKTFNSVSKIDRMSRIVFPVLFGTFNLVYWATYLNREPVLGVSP

[9] = biological target: GABA A receptor alpha-2/beta-2/gamma-2 (Homo sapiens) (UniProt P47870+P18507+P47869); test: Agonist activity at human GABAAalpha2beta2gamma2S receptor expressed in tsA-201cells by FLIPR membrane potential blue assay relative to GABA
[10] = biological target: T5, GABA A receptor alpha-3/beta-2/gamma-2 (Homo sapiens, UniProt P18507+P34903+P47870); test: Agonist activity at human GABAAalpha3beta2gamma2S receptor expressed in tsA-201cells by FLIPR membrane potential blue assay; summary of the method: as §2
T5 sequence (P47870 whole entry): T1 sequence (P47870 whole entry)
T5 sequence (P18507 whole entry): T1 sequence (P18507 whole entry)
T5 sequence (P34903 whole entry): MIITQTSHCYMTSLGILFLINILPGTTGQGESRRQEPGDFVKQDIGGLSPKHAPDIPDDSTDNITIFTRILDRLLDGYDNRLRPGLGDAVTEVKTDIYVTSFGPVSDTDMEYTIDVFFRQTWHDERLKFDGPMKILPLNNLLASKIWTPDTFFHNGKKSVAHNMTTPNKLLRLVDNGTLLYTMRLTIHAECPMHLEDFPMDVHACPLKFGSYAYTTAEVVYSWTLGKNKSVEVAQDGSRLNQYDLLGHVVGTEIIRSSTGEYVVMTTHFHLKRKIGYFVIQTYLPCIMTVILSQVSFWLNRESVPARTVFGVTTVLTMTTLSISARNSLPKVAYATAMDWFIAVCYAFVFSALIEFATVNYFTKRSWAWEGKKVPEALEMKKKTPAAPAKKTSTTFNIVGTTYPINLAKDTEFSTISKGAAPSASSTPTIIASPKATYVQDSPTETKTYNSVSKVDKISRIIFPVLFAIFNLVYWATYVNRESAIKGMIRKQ

[11] = biological target: GABA A receptor alpha-3/beta-2/gamma-2 (Homo sapiens) (UniProt P47870+P18507+P34903); test: Agonist activity at human GABAAalpha3beta2gamma2S receptor expressed in tsA-201cells by FLIPR membrane potential blue assay relative to GABA
[12] = Agonist activity at human GABAAalpha5beta2gamma2S receptor expressed in tsA-201cells by FLIPR membrane potential blue assay; format: cell membranes
tsA-201 = test: Agonist activity at human GABAAalpha5beta2gamma2S receptor expressed in tsA-201cells by FLIPR membrane potential blue assay relative to GABA
[13] = biological target: T3, Gamma-aminobutyric acid receptor subunit rho-1; test: Agonist activity at human GABAA rho1 expressed in tsA-201cells by FLIPR membrane potential blue assay relative to GABA

Nc1cc(CC(=O)O)ccn1
Ki [1]: 73 µM

Nc1ncc(C(=O)O)cn1
Ki [1]: > 100 µM
pKa [2]: 1.9

CCc1nc(N)ccc1C(=O)O
Ki [1]: 2.1 µM
EC50 ([3]; read-out: EC50): > 1000 µM
pEC50 [4]: < 3
EC50 ([5]; read-out: EC50): > 1000 µM
pEC50 ([5]; tsa-201): < 3

Nc1cccc(C(=O)O)n1
Ki [1]: > 100 µM

CCc1cc(N)ncc1C(=O)O
Ki [1]: 9.3 µM
EC50 ([3]; read-out: EC50): > 1000 µM
pEC50 [4]: < 3
EC50 ([5]; read-out: EC50): > 1000 µM
pEC50 ([5]; tsa-201): < 3

Cc1cc(N)ncc1C(=O)O
Ki [1]: 3.6 µM
EC50 ([3]; read-out: EC50): > 1000 µM
pEC50 [4]: < 3
EC50 ([5]; tsa-201): Active
Activity [6]: Active

Nc1ccc(C(=O)O)cn1
Ki [1]: 4.4 µM
pKi [1]: 5.39
EC50 ([3]; read-out: EC50): > 300 µM
EC50 ([3]; read-out: pEC50 (converted)): > 316 µM
EC50 ([5]; tsa-201): Active
pKa [2]: 6.2

Nc1ccc(C(=O)O)c(Cl)n1
Ki [1]: > 100 µM

NCc1cc(=O)[nH]o1 [MUSCIMOL]
Ki [1]: 0.006 µM

O=C(O)C1CN=CNC1 (stereo not drawn)
Ki [1]: 5.3 µM
pKi [1]: 5.29
EC50 [4]: Active
Rmax [7]: 25%
pKa [2]: 12.2

CNC1=NCC(C(=O)O)CC1 (stereo not drawn)
Ki [1]: 49 µM
pKi [1]: 4.32
EC50 ([3]; read-out: EC50): > 1000 µM
pEC50 [4]: < 3

NC1=NCC(C(=O)O)CC1 (stereo not drawn)
Ki [1]: 0.044 µM
EC50 ([3]; read-out: EC50): 2.6 µM
EC50 ([5]; read-out: EC50): 2.3 µM
EC50 ([5]; read-out: pEC50 (converted)): 1.23 µM
pKa [2]: 12.4
EC50 [8]: 0.82 µM
Rmax [9]: 101%
EC50 [10]: 1.1 µM
Rmax [11]: 93%
EC50 [12]: 0.092 µM
pEC50 [12]: 7.04
Rmax (tsA-201): 100%
Rmax [13]: 64%

Nc1ccc(CC(=O)O)cn1
Ki [1]: 90 µM

NCc1cc(O)no1 [MUSCIMOL]
Rmax [9]: 99%
Rmax [11]: 97%
EC50 [12]: 0.054 µM
pEC50 [12]: 7.27
Rmax (tsA-201): 114%
Rmax [13]: 98%

Nc1ncccc1CC(=O)O
Ki [1]: > 100 µM

Nc1cc(C(=O)O)ccn1
Ki [1]: 19 µM
